Laboratory results: ChEMBL document CHEMBL2040734, “Benzothiazoles: search for anticancer agents” (2012)

Legend:
Type in all cases: functional
NCI-H226 = test: Growth inhibition of human NCI-H226 cells after 48 hrs by sulforhodamine B assay; conditions: NCI-H226, 48 h
In short: (§1)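 Adherent NCI-60 lines were grown in RPMI 1640 with 5% FBS and 2 mM L-glutamine, plated at 5000–40,000 cells/well and preincubated 24 h. They were then exposed to five concentrations (0.01–100 µM, from a DMSO stock) for 48 h at 37 °C, 5% CO2. Cells were fixed with cold TCA (10% final, 60 min, 4 °C) and stained with 0.4% SRB. Dye was solubilized in 10 mM Tris base and A515 read. GI50 was derived from time-zero, control and treated absorbances.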

UO-31 [1] = test: Cytotoxicity against human UO31 cells assessed as cell growth at 100 uM after 48 hrs by sulforhodamine B assay; conditions: UO-31, 48 h, read-out: Activity
CAKI-1 = test: Cytotoxicity against human Caki1 cells assessed as cell growth at 1 uM after 48 hrs by sulforhodamine B assay; conditions: CAKI-1, 48 h, read-out: Activity
In short: (§2)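 NCI-60 five-dose screen. Cells were grown in RPMI 1640 with 5% FBS and 2 mM L-glutamine and preincubated 24 h. Compound (DMSO stock) was tested at 0.01, 0.1, 1, 10 and 100 µM for 48 h at 37 °C. Cells were fixed in situ with cold TCA (final 10%) and stained with 0.4% SRB. A515 was read, and percent growth was calculated against time-zero and control plates.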

SF-539 = test: Cytotoxicity against human SF539 cells assessed as cell growth at 100 uM after 48 hrs by sulforhodamine B assay; conditions: SF-539, 48 h, read-out: Activity
NCI-H322M = test: Cytotoxicity against human NCI-H322M cells assessed as cell growth at 0.01 uM after 48 hrs by sulforhodamine B assay; conditions: read-out: Activity
SR = test: Cytotoxicity against human SR cells assessed as cell growth at 0.01 uM after 48 hrs by sulforhodamine B assay; conditions: read-out: Activity
SNB-75 = test: Cytotoxicity against human SNB75 cells assessed as cell growth at 100 uM after 48 hrs by sulforhodamine B assay; conditions: SNB-75, 48 h, read-out: Activity
KM12 [2] = test: Growth inhibition of human KM12 cells after 48 hrs by sulforhodamine B assay; conditions: KM12, 48 h; for CC50: read-out: LC50 (the source's name); in short: as §1
OVCAR-4 = test: Cytotoxicity against human OVCAR4 cells assessed as cell growth at 10 '-5 M after 48 hrs by sulforhodamine B assay; conditions: OVCAR-4, 48 h, read-out: Activity
LOX IMVI [3] = test: Cytotoxicity against human LOXIMVI cells assessed as cell growth at 10 uM after 48 hrs by sulforhodamine B assay; conditions: read-out: Activity
RXF 393 [4] = test: Cytotoxicity against human RXF393 cells assessed as cell growth at 10 uM after 48 hrs by sulforhodamine B assay; conditions: RXF 393, 48 h, read-out: Activity
KM12 [5] = test: Cytotoxicity against human KM12 cells assessed as cell growth at 1 uM after 48 hrs by sulforhodamine B assay; conditions: KM12, 48 h, read-out: Activity
NCI-H522 = test: Cytotoxicity against human NCI-H522 cells assessed as cell growth at 0.1 uM after 48 hrs by sulforhodamine B assay; conditions: NCI-H522, 48 h, read-out: Activity
MCF7 = test: Cytotoxicity against human MCF7 cells assessed as cell growth at 1 uM after 48 hrs by sulforhodamine B assay; conditions: MCF7, 48 h, read-out: Activity
SF-268 = test: Cytotoxicity against human SF268 cells assessed as cell growth at 10 '-5 M after 48 hrs by sulforhodamine B assay; conditions: SF-268, 48 h, read-out: Activity
LOX IMVI [6] = test: Growth inhibition of human LOXIMVI cells after 48 hrs by sulforhodamine B assay; in short: as §1
RXF 393 [7] = test: Cytotoxicity against human RXF393 cells assessed as cell growth at 100 uM after 48 hrs by sulforhodamine B assay; conditions: RXF 393, 48 h, read-out: Activity
UO-31 [8] = test: Cytotoxicity against human UO31 cells assessed as cell growth at 0.1 uM after 48 hrs by sulforhodamine B assay; conditions: UO-31, 48 h, read-out: Activity
IGROV-1 = test: Cytotoxicity against human IGROV1 cells assessed as cell growth at 10 '-5 M after 48 hrs by sulforhodamine B assay; conditions: IGROV-1, 48 h, read-out: Activity
NCI-H460 = test: Cytotoxicity against human NCI-H460 cells assessed as cell growth at 100 uM after 48 hrs by sulforhodamine B assay; conditions: NCI-H460, 48 h, read-out: Activity
UACC-257 = test: Cytotoxicity against human UACC257 cells assessed as cell growth at 100 uM after 48 hrs by sulforhodamine B assay; conditions: UACC-257, 48 h, read-out: Activity
CCRF-CEM = test: Cytotoxicity against human CCRF-CEM cells assessed as cell growth at 10 uM after 48 hrs by sulforhodamine B assay; conditions: read-out: Activity
In short: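 CCRF-CEM suspension leukemia cells in RPMI 1640 with 5% FBS and 2 mM L-glutamine, plated 24 h before dosing. Five concentrations (0.01–100 µM) were applied from a DMSO stock for 48 h at 37 °C. Settled cells were fixed with 80% TCA (final 16%) and stained with SRB, with read-out at 515 nm. Percent growth was derived from time-zero and control absorbances.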

SK-MEL-5 = test: Cytotoxicity against human SK-MEL-5 cells assessed as cell growth at 10 uM after 48 hrs by sulforhodamine B assay; conditions: SK-MEL-5, 48 h, read-out: Activity
NCI-H23 = test: Cytotoxicity against human NCI-H23 cells assessed as cell growth at 0.1 uM after 48 hrs by sulforhodamine B assay; conditions: NCI-H23, 48 h, read-out: Activity
786-0 [9] = test: Cytotoxicity against human 786-0 cells assessed as cell growth at 10 uM after 48 hrs by sulforhodamine B assay; conditions: 786-0, 48 h, read-out: Activity; in short: as §2
A549 = test: Cytotoxicity against human A549 cells assessed as cell growth at 0.01 uM after 48 hrs by sulforhodamine B assay; conditions: A549, 48 h, read-out: Activity; in short: as §2
UACC-62 = test: Cytotoxicity against human UACC62 cells assessed as cell growth at 10 uM after 48 hrs by sulforhodamine B assay; conditions: UACC-62, 48 h, read-out: Activity
LOX IMVI [10] = test: Cytotoxicity against human LOXIMVI cells assessed as cell growth at 100 uM after 48 hrs by sulforhodamine B assay; conditions: read-out: Activity
HCC 2998 = test: Growth inhibition of human HCC2998 cells after 48 hrs by sulforhodamine B assay; conditions: HCC 2998, 48 h; for CC50: read-out: LC50 (the source's name); in short: as §1
786-0 [11] = test: Cytotoxicity against human 786-0 cells assessed as cell growth at 1 uM after 48 hrs by sulforhodamine B assay; conditions: 786-0, 48 h, read-out: Activity; in short: as §2

| SMILES | GI50 (NCI-H226) [nM] | LC50 (NCI-H226) [nM] | TGI (NCI-H226) [nM] | growth at 100 µM (UO-31 [1]) [%] | growth at 1 µM (CAKI-1) [%] | growth at 100 µM (SF-539) [%] | growth at 0.01 µM (NCI-H322M) [%] | growth at 0.01 µM (SR) [%] | growth at 100 µM (SNB-75) [%] | GI50 (KM12 [2]) [nM] | TGI (KM12 [2]) [nM] | CC50 (KM12 [2]) [nM] | growth at 10 µM (OVCAR-4) [%] | growth at 10 µM (LOX IMVI [3]) [%] | growth at 10 µM (RXF 393 [4]) [%] | growth at 1 µM (KM12 [5]) [%] | growth at 0.1 µM (NCI-H522) [%] | growth at 1 µM (MCF7) [%] | growth at 10 µM (SF-268) [%] | TGI (LOX IMVI [6]) [nM] | other results |
| --- | --- | --- | --- | --- | --- | --- | --- | --- | --- | --- | --- | --- | --- | --- | --- | --- | --- | --- | --- | --- | --- |
| Cc1ccc2nc(Nc3c(C)cccc3C)sc2c1 | > 100000 | > 100000 | > 100000 | 80 | 39 | 48 | 97 | 98 | 32 | 1550 | > 100000 | > 100000 | 63 | 23 | 27 | 55 | 85 | 53 | 61 | > 100000 | LC50 (LOX IMVI [6]): > 100000 nM; growth at 100 µM (RXF 393 [7]): 24%; growth at 0.1 µM (UO-31 [8]): 97%; growth at 10 µM (IGROV-1): 49.2%; growth at 100 µM (NCI-H460): 51%; growth at 100 µM (UACC-257): 73%; growth at 10 µM (CCRF-CEM): 58%; growth at 10 µM (SK-MEL-5): 33%; growth at 0.1 µM (NCI-H23): 92%; growth at 10 µM (786-0 [9]): 56%; growth at 0.01 µM (A549): 103%; growth at 10 µM (UACC-62): 23%; growth at 100 µM (LOX IMVI [10]): 57%; GI50 (HCC 2998): > 100000 nM; TGI (HCC 2998): > 100000 nM; CC50 (HCC 2998): > 100000 nM; growth at 1 µM (786-0 [11]): 81% |
| Clc1cccc(Cl)c1Nc1nc2cccc(Cl)c2s1 | 1180 | 6950 | 2860 | -62 | 18 | -57 | 92 | 100 | 4 | 1200 | 2480 | 5150 | 6.72 | -83 | -73 | 62 | 86 | 46 | -33.9 | 2510 | GI50 (LOX IMVI [6]): 1090 nM; growth at 100 µM (RXF 393 [7]): -40%; growth at 0.1 µM (UO-31 [8]): 56%; growth at 10 µM (IGROV-1): 3.69%; growth at 100 µM (NCI-H460): -39%; growth at 100 µM (UACC-257): -67%; growth at 10 µM (CCRF-CEM): -34%; growth at 10 µM (SK-MEL-5): -95%; growth at 0.1 µM (NCI-H23): 83%; growth at 10 µM (786-0 [9]): -93%; growth at 0.01 µM (A549): 103%; growth at 10 µM (UACC-62): -85%; growth at 100 µM (LOX IMVI [10]): -21%; GI50 (HCC 2998): 1340 nM; TGI (HCC 2998): 2780 nM; CC50 (HCC 2998): 5740 nM; growth at 1 µM (786-0 [11]): 52% |
